Rows were chosen to be rich in hits. Some 7.6% of all compounds tested hit in one or more screens of this group.
M1 antag – blocks the rat M1 muscarinic receptor response to acetylcholine | P08482 | CHO-M1 cells, Fluo-4 calcium, ACh EC80 antagonist mode; hits give low values | B-score at 10 µM | hit rate 3.4% among 64,000 | AID 628;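 active means calcium fluorescence response, raw or row-and-column corrected B-score, differing from the plate sample mean either way at a set confidence level, mostly lower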
Jurkat tox 60K – cytotoxicity toward Jurkat cells; Jurkat E6.1 viability, ATP luminescence, 48 h; inhibition, % at 4 µM; hit rate 1.2% among 56,000;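 active means inhibition above the mean inhibition of all tested compounds plus 3 SD, cut at about 28% in these data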
M1 agonist – M1 muscarinic receptor agonism; CHO-M1 cells, Fluo-4 calcium fluorescence, agonist mode; hits give high values; B-score at 10 µM; hit rate 3% among 64,000; AID 626;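 active means fluorescence rise, raw or as B-score row- and column-corrected plate score, outside the 99.7% band of its plate's samples, either direction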
D1 allo mod – allosteric modulators of human D1 dopamine receptor | P21728 | AID 641 | HEK293 D1, CRE-luciferase, dopamine EC30 potentiation; actives deviate in either direction | hit rate 5.9% among 58,000 | B-score at 10 µM;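 active means luminescence count or its row- and column-corrected plate score outside the 99.7% band of the plate's sample wells, on either side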
DAT uptake mod – changed human dopamine transporter uptake under cocaine IC80; Q01959; LLC-PK1 hDAT cells, [14C]-dopamine uptake with cocaine IC80; actives deviate in either direction; B-score at 10 µM; hit rate 1.3% among 110,000; AID 449768;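 active means Z score or B-score, a plate-position-corrected score, falls beyond the plate's 99.7% confidence bounds, in either direction; inactive means both scores lie inside the 99.7% bounds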;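 further: scored against the spread of the other compound wells on the same plate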
HEK293 NFkB inh – lowers PMA/ionomycin-induced NF-kB signal in HEK293 cells; hit rate 0.21% among 62,000; inhibition, % at 3 µM; HEK-293 NF-kB luciferase reporter, luminescence;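 active means inhibition above the mean of all tested compounds plus 3 SD, cut at about 40% in these data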;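 further: 0% = stimulated DMSO wells and 100% = 10 µM reference inhibitor 5653914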
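System: NF-kB luciferase reporter HEK-293 cells | Replication: Single test | Control set: DMSO vs reference inhibitor | Evaluation: % inhibition | Schedule: 1 h pretreatment, 16 h stimulation, 37 °C | Probe or stimulus: PMA with ionomycin | Compound dosing: One dose, 3 µM | Detection: Luciferase luminescence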
M1 agonist conf – rat M1 muscarinic agonism, confirmation; hit rate 19% among 1,700; fluorescence change (max-min) at 10 µM; CHO-M1 cells, Fluo-4 calcium fluorescence, agonist mode; actives lie on both sides; shares compounds with M1 agonist;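 active means fluorescence change differs from the solvent-only DMSO control mean at a set confidence level in both duplicate runs; inconclusive means differs from solvent-only control mean in just one of two runs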;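 further: an EC20 dose of acetylcholine follows compound addition during the same imaging run; raw fluorescence intensity difference in instrument units with no normalization to controls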
M4 ag counter – activates rat M4 receptor in counter-screen for M1 agonists; shares compounds with M1 agonist; CHO M4/Gqi5 cells, Fluo-4 calcium fluorescence, agonist mode; actives lie on both sides; fluorescence change (max-min) at 10 µM; hit rate 9% among 1,700; AID 1741;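 active means fluorescence change differing from the plate's solvent-only control wells at 99.7% confidence in both duplicates, whether higher or lower; inconclusive means differs from solvent controls in only one of two duplicates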
Target sequence (P08485 whole entry, looked up): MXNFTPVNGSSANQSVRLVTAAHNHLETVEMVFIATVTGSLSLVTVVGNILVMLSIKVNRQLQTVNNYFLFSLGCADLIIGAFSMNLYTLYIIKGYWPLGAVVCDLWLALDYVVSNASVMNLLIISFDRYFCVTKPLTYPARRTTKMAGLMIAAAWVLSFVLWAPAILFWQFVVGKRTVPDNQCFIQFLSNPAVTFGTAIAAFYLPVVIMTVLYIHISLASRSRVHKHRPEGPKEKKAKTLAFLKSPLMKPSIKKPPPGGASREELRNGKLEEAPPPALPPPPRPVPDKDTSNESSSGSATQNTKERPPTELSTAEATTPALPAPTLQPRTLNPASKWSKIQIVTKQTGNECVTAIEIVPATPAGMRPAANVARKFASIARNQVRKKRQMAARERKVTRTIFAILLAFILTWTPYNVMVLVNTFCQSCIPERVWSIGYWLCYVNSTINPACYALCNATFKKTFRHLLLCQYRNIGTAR
Numbers without * were called inactive; ? = inconclusive; nt = no result shown.

SMILES	M1 antag	Jurkat tox 60K	M1 agonist	D1 allo mod	DAT uptake mod	HEK293 NFkB inh	M1 agonist conf	M4 ag counter
Cc1ccc2c(c1)-c1cc(C)nn1C(c1sccc1C)N2 (stereo not drawn)	-0.0019	-9	0.38	2.2	-0.086	-3	nt	nt
COc1ccc(N2CCN(C(=O)CSc3nnnn3-c3ccc4c(c3)OCCO4)CC2)cc1	-0.3	10	-3*	nt	-0.3	14	-18	?
C=CCOC(=O)C(C#N)c1nc2ccccc2nc1N1CCC(C(=O)OCC)CC1 (stereo not drawn)	0.19	nt	5.1*	1.5	-0.28	nt	-2.8	?
CCC(=O)N(CC)c1nc(-c2ccc(OC)cc2)cs1	0.68	3	46*	nt	-0.79	5	?	-75*
CSc1cccc(NS(=O)(=O)c2ccc3c(c2)oc(=O)n3C)c1	-1.2	9	-4*	-0.28	0.82	9	-15	-35
CC(=O)Nc1ccc(S(=O)(=O)c2ccc(N)cc2)cc1N	-0.053	0	-0.39	0.2	-0.21	0	nt	nt
COc1ccc(C2C(C(=O)NC(C)C)c3ccccc3C(=O)N2C)cc1OC (stereo not drawn)	1.4	nt	3.4*	0.76	0.16	6	-12	-24
CC(=O)c1c(C)[nH]c(C(=O)CSc2nnc(-c3ccco3)n2Cc2ccccc2)c1C	-0.94	4	2.6*	-0.37	0.0021	15	-6.6	-34
CCCCCC(=O)Nc1nc(C)c(-c2csc(Nc3cc(OC)ccc3OC)n2)s1	nt	nt	nt	nt	1.1	nt	nt	nt
O=C(CSc1nnc(Cc2ccccc2)n1Cc1ccco1)NC12CC3CC(CC(C3)C1)C2	-1.8	-1	2.1	-0.43	0.41	20	nt	nt
CC(=O)Oc1ccc2cc(-c3nc4ccccc4n3C)c(=O)oc2c1	0.27	-1	5.8*	-1	-1.1	-10	45	16
COc1ccc(C2C(C(=O)N3CCN(c4ccccc4F)CC3)c3ccccc3C(=O)N2C)cc1 (stereo not drawn)	0.085	nt	4.9*	-0.96	0.22	14	?	?
O=c1[nH]c(NCCO)nc2c1C1(CCCCC1)Cc1ccccc1-2	0	6	-0.39	-0.021	0.14	9	nt	nt
CCN1CCN(c2nn3c(=O)c4ccccc4nc3c3ccccc23)CC1	nt	nt	nt	nt	0.68	nt	nt	nt
Cc1ccc2c(COn3nnc4ccc(S(=O)(=O)N(C)C)cc43)cc(=O)oc2c1C	-0.019	5	21*	0.55	0.57	14	-10	-29
O=C(CCNS(=O)(=O)c1cccc2nsnc12)N1CCc2ccccc21	0.21	nt	-0.37	nt	0.25	0	nt	nt
O=C(O)c1c(F)c(F)c(F)c(F)c1-c1ccc(Cl)cc1	0.18	-6	-0.9	0.48	-0.68	12	nt	nt
Cc1cc(C)cc(OCC(=O)Nc2cccc(-c3nnc(-c4ccco4)o3)c2)c1	-0.73	-3	4.5*	-3.4*	0.13	-7	-30*	-55
CCOC(=O)Cn1cc(C(=O)OC)c2ccccc21	-0.083	4	-0.17	-0.096	0.27	-8	nt	nt
CCCCOc1ccc(S(=O)(=O)Nc2cccnc2)cc1	-1.5	15	4.9*	-0.72	-1.1	13	-1.3	?
C=CCn1cnc2c(c1=O)c1nc3ccccc3nc1n2/N=C/c1cc(OC)c(OC)c(OC)c1	-2.2*	2	11*	-0.99	2.7	18	-33*	-87
Cc1nc2sc3c(c2c(=O)o1)CCCC3	-0.12	-9	-0.43	-0.15	-1.2	0	nt	nt
CNC(=O)[C@@]1(Cc2ccccc2)C=C[C@@H](C)N1C(=O)OC	nt	nt	nt	nt	-0.5	nt	nt	nt
CCN1CCN(c2nc3c(C)cccn3c(=O)c2/C=C(\C#N)S(=O)(=O)c2ccccc2)CC1	-3	nt	8.9*	-1	0.99	nt	31	2.4
CCc1nn(C(C)C(=O)NCCN2CCN(c3cccc(C)c3C)CC2)c(=O)c2cc3occc3n12 (stereo not drawn)	0.03	-2	3.8*	-1	2.4	21	?	-75
SMILES	M1 antag	Jurkat tox 60K	M1 agonist	D1 allo mod	DAT uptake mod	HEK293 NFkB inh	M1 agonist conf	M4 ag counter
Cc1c(CN(C)C(=O)c2sc3cc(Cl)ccc3c2Cl)cnn1C	nt	nt	nt	nt	1.8	nt	nt	nt
O=C(Cn1nc(-c2ccccc2)c2ccccc2c1=O)Nc1cccnc1	nt	nt	nt	nt	0.4	nt	nt	nt
CC(C)Sc1oc(-c2ccco2)nc1S(=O)(=O)c1ccc(F)cc1	-1.1	nt	-0.011	3.4	0.7	14	nt	nt
O=C(COC(=O)c1c2c(nc3ccccc13)CCCC2)Nc1ccc2c(c1)OCO2	-2*	nt	13*	-0.11	0.24	14	?	-16
O=C(Cc1noc2ccccc12)Nc1ccc2ccccc2c1	nt	nt	nt	nt	-1.3	nt	nt	nt
CCOc1ccc2oc(-c3ccccc3)c(C(=O)N3CCN(CCO)CC3)c2c1	-0.62	-2	4.2*	1	-0.89	12	-9.5	?
O=C1NC(O)(c2ccccc2)Oc2ccccc21 (stereo not drawn)	nt	nt	nt	nt	-0.17	nt	nt	nt
Nc1ncnc(Nc2cccc(C(F)(F)F)c2)n1	nt	nt	nt	nt	0.69	nt	nt	nt
CCN1CC=C2C(C#N)=C(N)C(C#N)(C#N)C(CCc3ccccc3)C2C1 (stereo not drawn)	-2.5*	5	32*	-1.7	1.5	10	247*	?
Cc1c(C)c2c(C)nn(-c3ccccc3)c2[nH]c1=O	0.0034	nt	-1.5	0.43	-0.69	nt	nt	nt
CC(=O)c1c(C)[nH]c(C(=O)OCCCCN2C(=O)c3ccccc3C2=O)c1C	-2.4*	67*	6.4*	0.21	-0.31	31	0.55	-88*
COc1ccc(CNC(=O)c2cc3c(C)nc4ccccc4c3o2)c(OC)c1	-1.6	60*	4.9*	-4.1	0.53	17	1.1	-2.5
O=C(OCC#CCSc1nnc(-c2cccc3ccccc23)o1)c1cccs1	-1.1	10	18*	0.094	-0.42	11	?	-30
O=C(Oc1cccc(C(=O)N2CCOCC2)c1)c1ccc(Br)cc1	-0.24	-2	0.31	-0.3	0.49	15	nt	nt
CSc1ccccc1C(=O)NC1CCCCCC1	nt	nt	nt	nt	0.069	nt	nt	nt
c1ccc(OCCSc2nnnn2C2CCCCC2)cc1	0.21	3	-0.12	-0.11	nt	-34	nt	nt
COc1ccc(S(=O)(=O)N2CCOCC2)cc1C(C)C	0.74	3	1.1	1.1	-0.18	2	nt	nt
CC1=CC(C)(C)Nc2ccc(C)cc21	0.46	6	0.21	1	-0.28	6	nt	nt
CN(Cc1ccccc1)c1oc(COc2ccccc2F)nc1C#N	-0.82	5	-1.2	1.2	0.52	4	nt	nt
Cc1ccc(S(=O)(=O)N2CCC(C(=O)N[C@@H](Cc3ccccc3)C(=O)O)CC2)cc1	0.27	-1	1.6*	-0.17	-0.038	1	-6.8	?
CCN1CCN(CC(=O)NC2CCCC2)C(=O)C1=O	-0.18	-1	-0.48	-0.32	0.37	12	nt	nt
CCC(C)[C@H](NC(=O)NCC1CCCO1)C(=O)OC (stereo partly drawn)	1	0	5*	0.14	-0.52	3	-1.9	-9.1
CCCCCC(=O)Nc1cccc(-c2nc3ncccc3o2)c1	-1.2	-3	4*	-0.2	0.92	-6	-3	-8.7

Screening results deposited in PubChem by several laboratories.
